Only some compounds are listed: those with a hit (about 4.6% of all), similar ones and a draw of the others.
TAAR1 antagonist – human TAAR1 antagonism | CHO RD-HGA16 TAAR1, Fluo-8 calcium fluorescence, antagonist | Q96RJ0 | AID 624466 | inhibition, % at 3 µM | 360,000 compounds, 1.5% hits;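 active = inhibition above a per-plate cutoff, the mean inhibition of test compounds on that plate plus 3 SD, cut at about 49% in these data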
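Test system: RD-HGA16 CHO cells with stable hTAAR1 and Gα16 / Probe or stimulus: EC80 β-phenethylamine stimulus / Times: seeding 17-24 h prior, 75-min 37 °C, 30-min RT dye loading / Detection: Fluo-8 calcium-sensitive fluorescence / Read-out basis: % inhibition scaled between DMSO and EC80 PEA controls / Repeats: singlicate, one well per test compound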
CHO parental Ca – counter-screen: ATP calcium response change in parental CHO cells; parental CHO-K1, ATP-induced calcium, Fluo-8 fluorescence; inhibition, % at 5.6 µM; 330,000 compounds, 0.63% hits;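 active = inhibition above that plate's mean sample inhibition plus 3 SD, cut at about 26% in these data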
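Test system: untransfected parental CHO cell line; also added: ATP stimulus; dosing: 5.6 µM, single dose; signal: calcium-sensitive Fluo-8 fluorescence; measure: percent inhibition of ATP-evoked calcium rise, normalized to controls; benchmarks: low control ATP plus DMSO, high control DMSO only; replication: one well per compound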
TAAR1 ag – human TAAR1 agonism. Q96RJ0. CHO RD-HGA16 TAAR1, Fluo-8 calcium fluorescence; vehicle wells 0%, saturating PEA agonist 100%. activation, % at 3 µM. 360,000 compounds, 0.99% hits. AID 624467;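 active = activation above the mean activation of all test compounds in the run plus 3 SD, cut at about 38% in these data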
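Benchmarks: low control DMSO, high control PEA (EC100); System: CHO RD-HGA16 cells carrying human TAAR1 plus Gα16; Detection: Fluo-8 fluorescence, 5 s baseline then 140 s kinetic read; Schedule: 17-24 h plating, Fluo-8 75 min 37 °C, 30 min RT; Read-out basis: % activation from peak over basal fluorescence ratio, DMSO-to-PEA scaled.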
OX1R antag-1 – blocks the human orexin 1 receptor. CHO/OX1R cells, Fluo-8 calcium fluorescence, orexin A. AID 434989. inhibition, % at 5 µM. 330,000 compounds, 0.43% hits. O43613;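 active = inhibition above its plate's threshold, mean inhibition of all tested compounds on the plate plus 3 SD, cut at about 37% in these data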
GPR7 antag – antagonists of human GPR7 (neuropeptides B/W receptor 1); 290,000 compounds, 1.1% hits; inhibition, % at 4.4 µM; P48145; GPR7-expressing cells, fluorescence antagonist assay; in the data active = inhibition above about 16%, passing the limit was not always enough;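 also: cells stimulated with the agonist NPW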
Target sequence (P48145 whole entry, looked up): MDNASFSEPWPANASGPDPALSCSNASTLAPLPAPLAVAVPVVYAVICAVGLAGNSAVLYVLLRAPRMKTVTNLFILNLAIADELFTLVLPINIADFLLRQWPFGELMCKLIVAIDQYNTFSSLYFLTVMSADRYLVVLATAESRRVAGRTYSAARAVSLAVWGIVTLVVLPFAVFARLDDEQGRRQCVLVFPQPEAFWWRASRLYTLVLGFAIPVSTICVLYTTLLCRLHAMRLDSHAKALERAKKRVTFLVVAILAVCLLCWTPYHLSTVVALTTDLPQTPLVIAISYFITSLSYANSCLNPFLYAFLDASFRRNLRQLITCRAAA
OX1R antag-2 – blocks the human orexin 1 receptor; 330,000 compounds, 1.8% hits; OX1R-expressing cells, FRET antagonist read-out; inhibition, % at 6.6 µM; in the data active = inhibition mostly above about 38%, no sharp cut-off; inactive = mostly below about 40%
TAAR1 nonsel count – nonselective antagonist in TAAR1 antagonist counter-screen | shares compounds with TAAR1 antagonist | counterscreen cell line, calcium fluorescence, antagonist mode | inhibition, % at 3 µM | 2,400 compounds, 77% hits; in the data active = inhibition above about 22%;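 also: CHO-Ga16 host cells stimulated with ATP at an EC80 level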
TAAR1 antag conf – human TAAR1 antagonism, confirmed; shares compounds with TAAR1 antagonist; TAAR1-expressing cells, fluorescence antagonist read-out; inhibition, % at 3 µM; 2,400 compounds, 40% hits; in the data active = inhibition above about 49%;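 also: CHO-Ga16 host cells challenged with agonist PEA near its EC80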
Ga16 nonsel ag – nonselective Ga16 agonist in TAAR1 antagonist counter-screen; activation, % at 3 µM; 2,400 compounds, 18% hits; Ga16-expressing cells, calcium fluorescence, agonist counterscreen; AID 651953; shares compounds with TAAR1 antagonist; in the data active = activation above about 12%
TAAR1 ag count – TAAR1 agonism, antagonist counter-screen | shares compounds with TAAR1 antagonist | hTAAR1 cell line, fluorescence activation, agonist mode | activation, % at 3 µM | 2,400 compounds, 2% hits | AID 651955; in the data active = activation above about 37%;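 also: CHO cells stably expressing TAAR1 with calcium dye readout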
Of the large screens only hits and unclear results are named; the others gave an inactive call (follow-up assays come after a bar, where shown).

CCn1c2ccccc2c2cc(NC(=O)c3cc(OC)c(OC)c(OC)c3)ccc21	none
Cc1ccc(S(=O)(=O)N(C)C)cc1NC(=O)c1cc(-c2ccncc2)nc2ccccc12	TAAR1 antagonist 54 (no result: GPR7 antag) | TAAR1 nonsel count inactive | TAAR1 antag conf inactive | Ga16 nonsel ag inactive | TAAR1 ag count inactive
CSc1ccc(SC2CN(Cc3ccc(C)cc3)S(=O)(=O)C2)cc1 (stereo not given)	none (no result: CHO parental Ca, OX1R antag-1, GPR7 antag, OX1R antag-2)
CN(C(=O)c1ccccc1OCc1ccc(Cl)cc1)c1ccccc1	none
COc1ccc(CCNC(=O)c2ccc(-c3ccc([N+](=O)[O-])cc3)o2)cc1OC	TAAR1 antagonist 61 | TAAR1 nonsel count 22 | TAAR1 antag conf inactive | Ga16 nonsel ag inactive | TAAR1 ag count inactive
COc1ccc(-c2cc(C(=O)NCc3ccco3)c3ccccc3n2)c(OC)c1	none
Cc1ccccc1C(=O)NNC(=O)c1cccc([N+](=O)[O-])c1	none
COc1cccc2cc(-c3cc(=O)oc4ccc(O)cc34)oc12	TAAR1 antagonist 50 | TAAR1 nonsel count inactive | TAAR1 antag conf inactive | Ga16 nonsel ag inactive | TAAR1 ag count inactive
CCC1Oc2ccc(C)cc2N(CC(=O)NCC2COc3ccccc3O2)C1=O (stereo not given)	TAAR1 antagonist 67 | TAAR1 nonsel count 24 | TAAR1 antag conf 49 | Ga16 nonsel ag inactive | TAAR1 ag count inactive
O=C(NNC(=S)NC(=O)c1ccccc1[N+](=O)[O-])c1ccc(Cl)cc1Cl	none
O=S1(=O)C[C@@H](N2CC[C@@H](O)C2)[C@H](COCc2ccccc2)N1	none (no result: CHO parental Ca, OX1R antag-1, GPR7 antag, OX1R antag-2)
Cc1ccc(-c2cc(-c3ccc(F)cc3)c(C#N)c(N)n2)o1	TAAR1 antagonist 57 | TAAR1 nonsel count inactive | TAAR1 antag conf inactive | Ga16 nonsel ag inactive | TAAR1 ag count inactive
COc1cc(/C=C2\SC(=S)N(CCCCC(=O)O)C2=O)ccc1OS(=O)(=O)c1ccc(C)cc1	TAAR1 antagonist 65.1 (no result: GPR7 antag) | TAAR1 nonsel count 49.8 | TAAR1 antag conf 49.6 | Ga16 nonsel ag 12.0 | TAAR1 ag count inactive
CC1(C(=O)Nc2cccc3ncccc23)CCN1C(=O)Cc1ccc(-c2ccccc2)cc1 (stereo not given)	TAAR1 antagonist 67.3 (no result: CHO parental Ca, OX1R antag-1, GPR7 antag, OX1R antag-2) | TAAR1 nonsel count 28.8 | TAAR1 antag conf inactive | Ga16 nonsel ag inactive | TAAR1 ag count inactive
COc1cccc(OC)c1C(=O)Oc1ccc2c(c1)O/C(=C\c1ccncc1)C2=O	TAAR1 antagonist 53 | TAAR1 nonsel count 41 | TAAR1 antag conf 56 | Ga16 nonsel ag inactive | TAAR1 ag count inactive
O=[N+]([O-])c1cccc(-c2nnc(-c3ccccc3)o2)c1	none
COc1ccccc1CNC(=O)c1ccc(Cl)c(NC2=NC3CS(=O)(=O)CC3S2)c1 (stereo not given)	none
COc1ccc([N+](=O)[O-])cc1NC(=S)NC(C)=O	none
CC(=O)Nc1cccc(NC(=O)Cc2cccs2)c1	none
O=C(Nc1cccc(NC(=O)c2sc3ccccc3c2Cl)c1)c1ccco1	TAAR1 antagonist 55, OX1R antag-2 76 | TAAR1 nonsel count inactive | TAAR1 antag conf inactive | Ga16 nonsel ag inactive | TAAR1 ag count inactive
N#Cc1ccc(-c2csc(NC(=O)/C=C/c3cccs3)n2)cc1	TAAR1 antagonist 61 | TAAR1 nonsel count 40 | TAAR1 antag conf 52 | Ga16 nonsel ag inactive | TAAR1 ag count inactive
Oc1ccc(/C=N/Nc2nc(-c3cccnc3)nc3ccccc23)c(O)c1	TAAR1 antagonist 80.9 | TAAR1 nonsel count 23.1 | TAAR1 antag conf inactive | Ga16 nonsel ag inactive | TAAR1 ag count inactive

Screening data (PubChem)
